24 sequences from the EternaBench riboswitch data can be followed below.

This series deals with MS2 coat protein. Kind of series: apparent Kd, MS2 coat protein; higher = weaker binding; RNA-MaP array; FMN 200 µM where present. In short, it runs like this: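 In 100 mM Tris-HCl pH 7.5, 80 mM KCl, 4 mM MgCl2, BSA, DTT, yeast tRNA and Tween-20, SNAP-549-labelled MS2 coat protein was titrated from 0.7 or 1.5 nM, doubling to 3 µM, over designs transcribed by stalled E. coli RNA polymerase on Illumina sequencing-chip clusters. This was done first without ligand, then with ligand held constant. After green signal was normalised to red-channel RNA signal and control-cluster median Fmax, the apparent Kd was taken as the median of filtered per-cluster binding-curve fits.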

[1] abbreviates: designed as: ON switch for flavin mononucleotide, no ligand.
The mark [2] stands for this setting: ligand present: flavin mononucleotide, designed as: ON switch for flavin mononucleotide.
Where [3] appears, read: designed as: OFF switch for flavin mononucleotide, no ligand.
Where [4] appears, read: ligand present: flavin mononucleotide, designed as: OFF switch for flavin mononucleotide.

Consider “ACACAUGAGGAUCACCCAUGUAGCUGGCGUCUGCGCCAGCCACAGGAUAUACGGCAAAACAAACCGUAGAAGGGUGAUAAACAC”, for which the apparent Kd (usually the concentration giving half-maximal binding under the conditions of the assay) is, setting by setting: under setting [1], 80.1 nM; under setting [2], 31.8 nM.

As for “UAGGACUACGUAGGAUAUUAAAUCAUGUACUACAUGAGGAUCACCCAUGUUAAUUUAACAUCAGCUGAGAAGGACGUGGUAAAU”, the “apparent Kd” value came out at 120 nM under setting [1] and 58.5 nM under setting [2].

As to “GGAGCUCACAUGAACAUGAGGAUCACCCAUGUAACUAGACAUGAGGAUAUGGAUCCUAAUUGGAUCCAGAAGGCAUGGAGCUCC”, the “apparent Kd” value was 161 nM under setting [1] and 27.9 nM under setting [2].

Take “CAUGUGUAAGGAUAUGACAAUGGUAUCUUCGGAUACCAUUGUCAGAAGGUACAUGAGGAUCACCCAUGUAGAUC”: the “apparent Kd” value is, setting by setting: under setting [3], 55 nM; under setting [4], 240 nM.

In the case of “UUUUAGUAAGGAUAUGCGUAGAUCUACGAAAGUAGAUCUACGCAGAAGGUACAUGAGGAUCACCCAUGUAGAUU”, the “apparent Kd” value by setting is: under setting [3], 21.5 nM; under setting [4], 26.7 nM.

As for “GUUUGAUUGUAGAAGGUACUUAAUACUCAUGUUACAUGAGGAUCACCCAUGUUUCUACAUUAUUGUAAGGAUAUACAUAACUCA”, the “apparent Kd” value reads like this: under setting [1], 259 nM; under setting [2], 48.6 nM.

“GGACGUCAGAUUAACAUGAGGAUCACCCAUGUCUUUUGACAUGAGGAUAUGGAUCCUAAUUGGAUCCAGAAGGCAUGGACGUCC”: the “apparent Kd” value reads like this: under setting [1], 1120 nM; under setting [2], 94.9 nM.

As for “CUUUAGUGAGGAUAUCUGGCUUCGAUCGUGAGAUCGAGGCUAGAGAAGGCACAUGAGGAUCACCCAUGUUCCUC”, the “apparent Kd” value is, setting by setting: under setting [3], 40.1 nM; under setting [4], 439 nM.

For “CUUUAGUGAGGAUAUCAGUGGUAAUACAAUAGUAUUACUACUGAGAAGGCACAUGAGGAUCACCCAUGUUCCUC”, the “apparent Kd” value worked out at 26.6 nM under setting [3] and 155 nM under setting [4].

For “AAUAAUGUGAAGGAUAUCACUAGCGAUAGCUAGUGAGAAGGUCACACAUGAGGAUCACCCAUGUGUUCCAAUAA”, the “apparent Kd” value is 43.2 nM under setting [3] and 172 nM under setting [4].

“GGGUACAUCGGAGGAUAUCAUGUAAAUACAUGAGGAUCACCCAUGUCGAUGGAGACAUCGGAGAUUGAGAAGGCCGAUGCACCG”: the “apparent Kd” value runs as follows: under setting [1], 203 nM; under setting [2], 8.97 nM.

Regarding “GGUUGUCAUCGUCGUCCUUUCGUUACAUGAGGAUCACCCAUGUAGGAUAUGCUGCAUUCGAUGUGGCAGAAGGGCAUGUGUGUU”, the “apparent Kd” value under setting [3] is 18.1 nM and the “apparent Kd” value under setting [4] is 31.6 nM.

For “UUUAUAAAUUAGAAGGCGGGAUGAAUUACAAUAGACAUGAGGAUCACCCAUGUGUAUUCAUGUCUUGAGGAUAUAGUCAUAUAU”, the “apparent Kd” value was found to be 271 nM under setting [1] and 110 nM under setting [2].

In the case of “GGGCUGUCAGGAUAUACAUGAGGAUCACCCAUGUCGAGCUGUGAUAGGGCAAGAGUAGGUAGAAGGGACGAGAG”, the “apparent Kd” value by setting is: under setting [3], 34.7 nM; under setting [4], 36.1 nM.

In the case of “GGACGGUUAGUGAGGAUAUGCUCUACCUCGGUAGAGCAGAAGGCACAUGAGGAUCACCCAUGUGAUAACUGUUC”, the “apparent Kd” value under setting [3] was 18.6 nM and the “apparent Kd” value under setting [4] was 21.8 nM.

For the sequence “ACAUGAUAUGUAGGAUAUCACAUUAAUUGAUUAAUAUAUGAAUAUAGAAUUUGAGAAGGACAUUUACAUGAGGAUCACCCAUGU”, the “apparent Kd” value runs as follows: under setting [3], 15.7 nM; under setting [4], 10.8 nM.

Regarding “GCCAGUUAUGUAGGAUAUGCGAGGCGAGCCUGAGCAGAAGGACAUGAGGAUCACCCAUGUAUUGCGGUUUAUGUUCAGAUCGCU”, the “apparent Kd” value worked out at 15.9 nM under setting [3] and 18.2 nM under setting [4].

Regarding “AUUAUUAUAUUAUACAUGAGGAUCACCCAUGUUAUAAGUCAUGAGGAUAUGGUUUUGUAGAUUUUCCAGAAGGCAUUUAACUUA”, the “apparent Kd” value came to 13.3 nM under setting [1] and 7.8 nM under setting [2].

Turning to “AAUCGGGAGCAGAAGGCAUGUCAUAAGACAUGAGGAUCACCCAUGUAGUUAAGGCGAAAGCCGCAUGAGGAUAUGCUCCCGUAA”, the “apparent Kd” value is, setting by setting: under setting [1], 71.2 nM; under setting [2], 6.27 nM.

For “GUAACUUAUGUGAGGAUAUAUUAUGUCUUGGUGUAGUAGAAGGCACAUGAGGAUCACCCAUGUCCAAUUGGUCU”, the “apparent Kd” value turned out to be 229 nM under setting [3] and 457 nM under setting [4].

For the sequence “GCCUCAGAAUUAAUUGUGAGAAGCAGAAGGCUAUAUCUCAUGUUAAACAUGAGGAUCACCCAUGUAGAGGAUAUGCUAUUACAG”, the “apparent Kd” value worked out at 58.9 nM under setting [3] and 282 nM under setting [4].

Turning to “AUUUUGUCAGGAUAUGAGUAGUAGGACGAAAGUGCUACUACUUAGAAGGGACAUGAGGAUCACCCAUGUCUUCC”, the “apparent Kd” value reads like this: under setting [3], 13.9 nM; under setting [4], 16.8 nM.

Regarding “AAUAAACUCACAGGAUAUAGCAGAGGUCGCGUGAACUUACAGACGACGAGGCUAGAAGGGUGACCACAUGAGGAUCACCCAUGU”, the “apparent Kd” value runs as follows: under setting [1], 312 nM; under setting [2], 65.4 nM.

Turning to “CUGAGCUGAGGAUAUACAUGAGGAUCACCCAUGUGUUCGAGCUUGCGUACAGGCAGAUGUAGAAGGCAGUUCGG”, the “apparent Kd” value is 26.7 nM under setting [3] and 99.3 nM under setting [4].
